Activity calls are given as the source filed them.
Assays:
[1] = target: T1, Fatty-acid amide hydrolase 1 (Mus musculus, UniProt O08914); assay: Inhibition of mouse brain FAAH assessed as conversion of [3H-ethanolamine]AEA to [3H]ethanolamine by scintillation counting
T1 sequence (O08914 whole entry): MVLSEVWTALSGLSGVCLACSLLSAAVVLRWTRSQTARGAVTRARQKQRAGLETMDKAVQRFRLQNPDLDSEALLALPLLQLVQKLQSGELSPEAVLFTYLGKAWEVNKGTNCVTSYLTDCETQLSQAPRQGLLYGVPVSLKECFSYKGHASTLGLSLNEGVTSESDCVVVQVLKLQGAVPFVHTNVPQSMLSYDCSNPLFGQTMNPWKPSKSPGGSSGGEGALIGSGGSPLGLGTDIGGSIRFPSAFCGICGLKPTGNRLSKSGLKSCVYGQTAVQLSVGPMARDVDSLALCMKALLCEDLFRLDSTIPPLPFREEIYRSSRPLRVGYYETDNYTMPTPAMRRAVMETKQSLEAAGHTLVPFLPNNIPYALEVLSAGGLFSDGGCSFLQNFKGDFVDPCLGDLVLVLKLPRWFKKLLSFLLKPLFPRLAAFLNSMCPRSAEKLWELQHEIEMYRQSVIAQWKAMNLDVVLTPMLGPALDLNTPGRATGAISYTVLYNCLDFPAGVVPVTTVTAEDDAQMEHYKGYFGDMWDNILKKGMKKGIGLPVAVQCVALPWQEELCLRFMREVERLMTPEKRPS

[2] = Inhibition of mouse brain AMT
Cannabinoid receptor 1 = Cannabinoid receptor 1 (Mus musculus, UniProt P47746); assay: Inhibition of mouse brain CB1 receptor
Nociceptin receptor = Nociceptin receptor (Homo sapiens, UniProt P41146); assay: Displacement of [3H]nociceptin from human recombinant ORL1 receptor expressed in H recombinant HEK293 cells; format: cell-based
Sequence of Nociceptin receptor (P41146 whole entry): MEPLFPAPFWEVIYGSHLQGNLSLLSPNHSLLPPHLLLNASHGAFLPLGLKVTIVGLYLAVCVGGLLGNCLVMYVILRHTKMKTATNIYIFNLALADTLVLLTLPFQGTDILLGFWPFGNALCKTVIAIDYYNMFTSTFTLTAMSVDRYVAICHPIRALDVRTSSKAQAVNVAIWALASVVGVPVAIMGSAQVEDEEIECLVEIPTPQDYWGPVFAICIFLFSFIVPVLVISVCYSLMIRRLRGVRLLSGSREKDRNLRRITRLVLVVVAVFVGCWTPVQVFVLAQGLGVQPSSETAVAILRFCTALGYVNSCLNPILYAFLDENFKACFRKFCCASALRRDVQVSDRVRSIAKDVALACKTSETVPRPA

[3] = target: Neuropeptide Y receptor type 1 (Homo sapiens, UniProt P25929); assay: Displacement of [125I]peptide YY from human recombinant Y1 receptor expressed in […] cell
[4] = target: Muscarinic acetylcholine receptor M3 (Homo sapiens, UniProt P20309); assay: Displacement of [3H]4-DAMP from human recombinant muscarinic M3 receptor expressed in CHO cells; format: cell-based
Sequence of Muscarinic acetylcholine receptor M3 (P20309 whole entry): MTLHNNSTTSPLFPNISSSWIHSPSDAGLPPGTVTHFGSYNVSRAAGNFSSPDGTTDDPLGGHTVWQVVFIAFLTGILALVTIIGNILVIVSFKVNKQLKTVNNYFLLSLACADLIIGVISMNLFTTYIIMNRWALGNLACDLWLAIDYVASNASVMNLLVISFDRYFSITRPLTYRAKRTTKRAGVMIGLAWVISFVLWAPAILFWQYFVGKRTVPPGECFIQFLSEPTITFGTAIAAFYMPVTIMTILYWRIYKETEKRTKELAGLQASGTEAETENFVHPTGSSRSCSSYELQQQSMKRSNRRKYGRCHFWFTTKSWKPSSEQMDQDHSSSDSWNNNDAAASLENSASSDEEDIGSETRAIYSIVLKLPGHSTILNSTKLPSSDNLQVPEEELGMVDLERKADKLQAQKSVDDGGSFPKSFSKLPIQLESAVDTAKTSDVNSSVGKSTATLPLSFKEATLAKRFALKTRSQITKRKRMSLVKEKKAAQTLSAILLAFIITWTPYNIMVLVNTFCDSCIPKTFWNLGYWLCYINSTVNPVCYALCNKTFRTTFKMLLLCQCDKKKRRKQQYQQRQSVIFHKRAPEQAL

Neuromedin-K receptor = Neuromedin-K receptor (Homo sapiens, UniProt P29371); assay: Displacement of [3H]SR 142801 from human recombinant NK3 receptor expressed in CHO cells; format: cell-based
[5] = target: Kappa-type opioid receptor (Rattus norvegicus, UniProt P34975); assay: Displacement of [3H]U69593 from rat recombinant kappa opioid receptor expressed in CHO cells; format: cell-based
B2 bradykinin receptor = B2 bradykinin receptor (Homo sapiens, UniProt P30411); assay: Displacement of [3H]bradykinin from human recombinant bradykinin B2 receptor expressed in CHO cells; format: cell-based
[6] = target: C-X-C chemokine receptor type 2 (Homo sapiens, UniProt P25025); assay: Displacement of [125I]IL-8 from human recombinant CXCR2 receptor expressed in HEK293 cells; format: cell-based
Substance-K receptor = Substance-K receptor (Homo sapiens, UniProt P21452); assay: Displacement of [125I]NKA from human recombinant NK2 receptor expressed in CHO cells; format: cell-based
[7] = target: Small conductance calcium-activated potassium channel protein 1 (Rattus norvegicus, UniProt P70606); assay: Displacement of [125I]apamin from SK+Ca channel in rat cerebral cortex; format: tissue-based
[8] = Displacement of [3H]GABA from GABA receptor in rat cerebral cortex; format: tissue-based
[9] = target: Voltage-gated L-type calcium channel (Rattus norvegicus, UniProt P22002+Q02485+P27732); assay: Displacement of [3H](-)D 888 from L-type calcium channel in rat cerebral cortex; format: tissue-based
[10] = target: Fatty-acid amide hydrolase 1 (Mus musculus) (UniProt O08914); assay: Inhibition of mouse brain FAAH assessed as residual activity
Summary of the method: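 FAAH was pre-incubated 20 min with an excess of inhibitor, then dialyzed 18 h at 4 °C against 20 mM Tris–HCl (pH 7.0). Residual activity was assayed before and after dialysis and compared with untreated controls. In a separate run, enzyme was pre-incubated with inhibitor at room temperature for 0–60 min before substrate turnover was measured. Values are means ± S.D. of three independent experiments.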

Mu-type opioid receptor = Mu-type opioid receptor (Homo sapiens, UniProt P35372); assay: Displacement of [3H]DAMGO from human recombinant mu opioid receptor expressed in HEK293 cells; format: cell-based
Histamine H1 receptor = Histamine H1 receptor (Homo sapiens, UniProt P35367); assay: Displacement of [3H]pyrilamine from human recombinant histamine H1 receptor expressed in HEK293 cells; format: cell-based
D(2) dopamine receptor = D(2) dopamine receptor (Homo sapiens, UniProt P14416); assay: Displacement of [3H]spiperone from human recombinant dopamine D2S receptor expressed in HEK293 cells; format: cell-based
[11] = target: Muscarinic acetylcholine receptor M2 (Homo sapiens, UniProt P08172); assay: Displacement of [3H]AF-DX 384 from human recombinant muscarinic M2 receptor expressed in CHO cells; format: cell-based
[12] = target: Melatonin receptor type 1A (Homo sapiens, UniProt P48039); assay: Displacement of [125I]2-iodomelatonin from human recombinant MT1 receptor expressed in CHO cells; format: cell-based
Melanocortin receptor 4 = Melanocortin receptor 4 (Homo sapiens, UniProt P32245); assay: Displacement of [125I]NDP-a-MSH from human recombinant MC4 receptor expressed in CHO cells; format: cell-based
[13] = target: Beta-2 adrenergic receptor (Homo sapiens, UniProt P07550); assay: Displacement of [3H](-)CGP 12177 from human recombinant beta2 receptor expressed in CHO cells; format: cell-based
Sequence of Beta-2 adrenergic receptor (P07550 whole entry): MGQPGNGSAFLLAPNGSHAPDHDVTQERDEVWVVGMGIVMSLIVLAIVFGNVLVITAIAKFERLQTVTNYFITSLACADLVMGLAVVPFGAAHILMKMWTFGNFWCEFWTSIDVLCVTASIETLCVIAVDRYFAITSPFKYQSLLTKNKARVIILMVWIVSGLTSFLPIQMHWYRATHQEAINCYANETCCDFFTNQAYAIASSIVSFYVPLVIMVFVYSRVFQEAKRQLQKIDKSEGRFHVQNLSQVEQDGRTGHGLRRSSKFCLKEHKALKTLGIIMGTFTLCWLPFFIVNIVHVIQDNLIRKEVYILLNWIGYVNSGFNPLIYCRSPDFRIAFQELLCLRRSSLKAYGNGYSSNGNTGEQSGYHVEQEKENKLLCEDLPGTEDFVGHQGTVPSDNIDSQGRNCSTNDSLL

[14] = Displacement of [3H]DADLE from human recombinant delta 2 opioid receptor expressed in CHO cells; format: cell-based
[15] = target: N-acyl-phosphatidylethanolamine-hydrolyzing phospholipase D (Mus musculus, UniProt Q8BH82); assay: Inhibition of mouse NAPEPLD
Sequence of N-acyl-phosphatidylethanolamine-hydrolyzing phospholipase D (Q8BH82 whole entry): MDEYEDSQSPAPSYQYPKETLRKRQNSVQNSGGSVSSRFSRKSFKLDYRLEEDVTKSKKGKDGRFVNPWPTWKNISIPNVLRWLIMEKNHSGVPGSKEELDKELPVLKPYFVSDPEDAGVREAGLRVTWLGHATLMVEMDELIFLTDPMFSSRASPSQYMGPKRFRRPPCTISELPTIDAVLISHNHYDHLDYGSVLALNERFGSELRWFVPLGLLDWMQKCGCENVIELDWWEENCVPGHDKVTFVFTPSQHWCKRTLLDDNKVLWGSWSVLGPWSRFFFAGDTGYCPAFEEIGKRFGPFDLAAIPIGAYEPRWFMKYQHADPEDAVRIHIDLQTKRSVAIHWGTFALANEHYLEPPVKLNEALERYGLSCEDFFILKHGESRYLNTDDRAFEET

[16] = target: Sodium-dependent serotonin transporter (Homo sapiens, UniProt P31645); assay: Displacement of [3H]imipramine from human recombinant 5HT transporter expressed in CHO cells; format: cell-based
Sequence of Sodium-dependent serotonin transporter (P31645 whole entry): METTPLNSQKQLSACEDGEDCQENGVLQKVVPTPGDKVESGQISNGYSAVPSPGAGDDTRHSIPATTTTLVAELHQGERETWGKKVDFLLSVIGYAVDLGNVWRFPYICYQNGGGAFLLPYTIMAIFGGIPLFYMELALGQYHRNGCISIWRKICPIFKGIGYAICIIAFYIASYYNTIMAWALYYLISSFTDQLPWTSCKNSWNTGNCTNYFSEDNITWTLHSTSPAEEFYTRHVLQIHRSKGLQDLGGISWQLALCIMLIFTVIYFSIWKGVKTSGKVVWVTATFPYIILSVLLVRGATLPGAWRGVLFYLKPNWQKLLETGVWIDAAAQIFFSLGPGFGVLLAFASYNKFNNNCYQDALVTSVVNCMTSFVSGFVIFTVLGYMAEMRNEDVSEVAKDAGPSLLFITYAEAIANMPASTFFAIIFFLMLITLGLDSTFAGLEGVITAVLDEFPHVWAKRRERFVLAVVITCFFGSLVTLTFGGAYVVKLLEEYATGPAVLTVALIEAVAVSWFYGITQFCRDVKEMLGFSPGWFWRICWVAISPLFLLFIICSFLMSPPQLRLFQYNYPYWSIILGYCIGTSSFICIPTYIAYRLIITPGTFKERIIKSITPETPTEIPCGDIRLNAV

[17] = target: Beta-1 adrenergic receptor (Homo sapiens, UniProt P08588); assay: Displacement of [3H](-)CGP 12177 from human recombinant beta-1 receptor expressed in HEK293 cells; format: cell-based
Vasopressin V1a receptor = Vasopressin V1a receptor (Homo sapiens, UniProt P37288); assay: Displacement of [3H]AVP from human recombinant V1a receptor expressed in H recombinant CHO cells; format: cell-based
Sequence of Vasopressin V1a receptor (P37288 whole entry): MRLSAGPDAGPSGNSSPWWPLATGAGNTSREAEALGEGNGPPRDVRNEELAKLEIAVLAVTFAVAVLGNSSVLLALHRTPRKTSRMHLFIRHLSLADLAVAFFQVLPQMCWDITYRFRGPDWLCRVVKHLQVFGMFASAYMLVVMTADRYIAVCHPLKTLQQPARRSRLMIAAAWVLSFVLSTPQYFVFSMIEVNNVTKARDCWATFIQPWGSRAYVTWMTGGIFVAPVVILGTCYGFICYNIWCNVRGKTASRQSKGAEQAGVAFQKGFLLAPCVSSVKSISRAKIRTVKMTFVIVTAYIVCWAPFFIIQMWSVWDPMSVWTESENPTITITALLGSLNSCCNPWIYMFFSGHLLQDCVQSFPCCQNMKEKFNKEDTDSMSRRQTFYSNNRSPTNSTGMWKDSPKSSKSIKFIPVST

Cannabinoid receptor 2 = Cannabinoid receptor 2 (Mus musculus, UniProt P47936); assay: Inhibition of mouse brain CB2 receptor
[18] = Displacement of [3H]flunitrazepam from BZD receptor in rat cerebral cortex; format: tissue-based
[19] = target: Cholecystokinin receptor type A (Homo sapiens, UniProt P32238); assay: Displacement of [125I]CCK-8 from human recombinant CCKA receptor expressed in CHO cells; format: cell-based
Sequence of Cholecystokinin receptor type A (P32238 whole entry): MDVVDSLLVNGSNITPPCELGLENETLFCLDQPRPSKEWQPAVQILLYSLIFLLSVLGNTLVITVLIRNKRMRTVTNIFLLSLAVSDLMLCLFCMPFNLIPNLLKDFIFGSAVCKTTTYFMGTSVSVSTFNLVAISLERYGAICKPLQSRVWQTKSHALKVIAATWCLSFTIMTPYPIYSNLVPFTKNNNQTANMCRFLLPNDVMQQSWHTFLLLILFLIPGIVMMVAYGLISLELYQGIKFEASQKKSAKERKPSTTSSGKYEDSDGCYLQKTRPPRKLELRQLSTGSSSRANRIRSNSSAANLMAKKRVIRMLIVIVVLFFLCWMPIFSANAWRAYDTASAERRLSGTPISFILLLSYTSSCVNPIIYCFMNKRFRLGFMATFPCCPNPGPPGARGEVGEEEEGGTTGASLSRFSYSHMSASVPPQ

[20] = target: Transient receptor potential cation channel subfamily V member 1 (Mus musculus, UniProt Q704Y3); assay: Inhibition of mouse TRPV1 receptor
[21] = target: 5-hydroxytryptamine receptor 3A (Homo sapiens, UniProt P46098); assay: Displacement of [3H]BRL 43694 from human recombinant 5HT3 receptor expressed in CHO cells; format: cell-based
[22] = target: Type-1 angiotensin II receptor (Homo sapiens, UniProt P30556); assay: Displacement of [125I][Sar1,Ile8]-AT II from human recombinant AT1 receptor expressed in HEK293 cells; format: cell-based
[23] = target: 5-hydroxytryptamine receptor 7 (Homo sapiens, UniProt P34969); assay: Displacement of [3H]LSD from human recombinant 5HT7 receptor expressed in CHO cells; format: cell-based
[24] = target: Adrenergic receptor alpha-2 (Rattus norvegicus, UniProt P22086+P19328+P22909); assay: Displacement of [3H][…] from alpha2 receptor in rat cerebral cortex; format: tissue-based
[25] = Displacement of [125I]Tyr11-somatostatin-14 from human recombinant sst receptor expressed in AtT-20 cells; format: cell-based; conditions: att20
[26] = target: Sodium-dependent dopamine transporter (Homo sapiens, UniProt Q01959); assay: Displacement of [3H]BTCP from human recombinant dopamine transporter expressed in CHO cells; format: cell-based
[27] = target: C-C chemokine receptor type 1 (Homo sapiens, UniProt P32246); assay: Displacement of [125I]MIP-1a from human recombinant CCR1 receptor expressed in HEK293 cells; format: cell-based
Sequence of C-C chemokine receptor type 1 (P32246 whole entry): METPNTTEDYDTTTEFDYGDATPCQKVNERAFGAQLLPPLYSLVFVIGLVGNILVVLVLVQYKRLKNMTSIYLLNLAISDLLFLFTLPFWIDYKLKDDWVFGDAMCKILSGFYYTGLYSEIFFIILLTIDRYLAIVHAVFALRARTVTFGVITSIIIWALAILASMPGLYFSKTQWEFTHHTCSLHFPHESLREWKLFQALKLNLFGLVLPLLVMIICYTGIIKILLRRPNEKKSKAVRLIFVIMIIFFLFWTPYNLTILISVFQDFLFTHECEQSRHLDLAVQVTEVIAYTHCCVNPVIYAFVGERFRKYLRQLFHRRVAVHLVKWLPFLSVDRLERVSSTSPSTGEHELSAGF

Thromboxane A2 receptor = Thromboxane A2 receptor (Homo sapiens, UniProt P21731); assay: Displacement of [3H]SQ 29548 from human recombinant TXA2 receptor expressed in HEK293 cells; format: cell-based
Sequence of Thromboxane A2 receptor (P21731 whole entry): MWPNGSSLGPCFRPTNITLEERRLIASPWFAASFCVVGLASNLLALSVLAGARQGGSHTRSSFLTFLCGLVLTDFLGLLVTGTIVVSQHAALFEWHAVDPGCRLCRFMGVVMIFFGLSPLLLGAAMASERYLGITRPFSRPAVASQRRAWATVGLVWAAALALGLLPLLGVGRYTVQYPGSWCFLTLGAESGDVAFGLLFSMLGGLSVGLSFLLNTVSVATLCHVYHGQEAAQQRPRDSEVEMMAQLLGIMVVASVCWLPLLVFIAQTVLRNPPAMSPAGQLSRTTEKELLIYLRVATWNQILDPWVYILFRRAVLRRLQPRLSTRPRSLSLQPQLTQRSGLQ

[28] = target: Neurotensin receptor type 1 (Homo sapiens, UniProt P30989); assay: Displacement of [125I]Tyr3-neurotensin from human recombinant NT1 receptor expressed in H recombinant CHO cells; format: cell-based
[29] = target: Neuropeptide Y receptor type 2 (Homo sapiens, UniProt P49146); assay: Displacement of [125I]peptide YY from human recombinant Y2 receptor expressed in KAN-TS cells; format: cell-based
[30] = target: 5-hydroxytryptamine receptor 2A (Homo sapiens, UniProt P28223); assay: Displacement of [3H]Ketanserin from human recombinant 5HT2A receptor expressed in HEK293 cells; format: cell-based
Sequence of 5-hydroxytryptamine receptor 2A (P28223 whole entry): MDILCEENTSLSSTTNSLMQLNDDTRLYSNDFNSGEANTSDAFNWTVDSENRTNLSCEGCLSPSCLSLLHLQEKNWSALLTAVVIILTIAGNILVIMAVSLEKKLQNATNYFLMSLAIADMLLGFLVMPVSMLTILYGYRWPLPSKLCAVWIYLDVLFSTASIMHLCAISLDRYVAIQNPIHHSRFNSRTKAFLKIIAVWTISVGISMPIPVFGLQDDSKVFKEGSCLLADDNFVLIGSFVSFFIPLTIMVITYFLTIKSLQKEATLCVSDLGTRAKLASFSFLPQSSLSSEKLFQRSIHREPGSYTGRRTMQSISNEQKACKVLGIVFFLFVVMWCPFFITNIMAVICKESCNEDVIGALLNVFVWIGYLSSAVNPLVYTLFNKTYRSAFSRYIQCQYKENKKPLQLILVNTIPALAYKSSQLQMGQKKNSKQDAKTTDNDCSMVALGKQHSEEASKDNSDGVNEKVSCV

Adenosine receptor A2a = Adenosine receptor A2a (Homo sapiens, UniProt P29274); assay: Displacement of [3H]CGS21680 from human recombinant A2A receptor expressed in HEK293 cells; format: cell-based
Adenosine receptor A3 = Adenosine receptor A3 (Homo sapiens, UniProt P0DMS8); assay: Displacement of [3H]AB-MECA from human recombinant A3 receptor expressed in HEK293 cells; format: cell-based
[31] = target: Muscarinic acetylcholine receptor M1 (Homo sapiens, UniProt P11229); assay: Displacement of [3H]pirenzepine from human recombinant muscarinic M1 receptor expressed in CHO cells; format: cell-based
D(1A) dopamine receptor = D(1A) dopamine receptor (Homo sapiens, UniProt P21728); assay: Displacement of [3H]SCH 23390 from human recombinant dopamine D1 receptor expressed in CHO cells; format: cell-based
[32] = target: 5-hydroxytryptamine receptor 1B (Rattus norvegicus, UniProt P28564); assay: Displacement of [125I]CYP from 5HT1B receptor expressed in rat cerebral cortex; format: tissue-based
Histamine H2 receptor = Histamine H2 receptor (Homo sapiens, UniProt P25021); assay: Displacement of [125I]APT from human recombinant histamine H2 receptor expressed in CHO cells; format: cell-based
Galanin receptor type 2 = Galanin receptor type 2 (Homo sapiens, UniProt O43603); assay: Displacement of [125I]Galanin from human recombinant GAL2 receptor expressed in CHO cells; format: cell-based
Sequence of Galanin receptor type 2 (O43603 whole entry): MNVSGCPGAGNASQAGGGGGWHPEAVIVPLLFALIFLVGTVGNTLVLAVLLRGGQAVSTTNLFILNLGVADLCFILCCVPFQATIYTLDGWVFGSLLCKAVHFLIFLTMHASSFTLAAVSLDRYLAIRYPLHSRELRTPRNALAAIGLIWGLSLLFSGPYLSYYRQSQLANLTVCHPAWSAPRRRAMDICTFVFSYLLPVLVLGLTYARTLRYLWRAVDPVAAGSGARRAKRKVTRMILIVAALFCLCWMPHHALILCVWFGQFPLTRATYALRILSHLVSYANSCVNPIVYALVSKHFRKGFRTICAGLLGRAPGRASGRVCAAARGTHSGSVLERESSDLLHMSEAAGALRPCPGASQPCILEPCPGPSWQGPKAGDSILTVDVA

Endothelin-1 receptor = Endothelin-1 receptor (Homo sapiens, UniProt P25101); assay: Displacement of [125I]endothelin-1 from human recombinant ETA receptor expressed in CHO cells; format: cell-based
[33] = target: 5-hydroxytryptamine receptor 5A (Homo sapiens, UniProt P47898); assay: Displacement of [3H]LSD from human recombinant 5HT5A receptor expressed in CHO cells; format: cell-based
[34] = Displacement of [125I]VIP from human recombinant VIP receptor expressed in H recombinant CHO cells; format: cell-based
[35] = target: 5-hydroxytryptamine receptor 1A (Homo sapiens, UniProt P08908); assay: Displacement of [3H]8-OH-DPAT from human recombinant 5HT1A receptor expressed in HEK293 cells; format: cell-based
[36] = target: Adrenergic receptor alpha-1 (Rattus norvegicus, UniProt P15823+P23944+P43140); assay: Displacement of [3H]prazosine from alpha1 receptor in rat cerebral cortex; format: tissue-based
Adenosine receptor A1 = Adenosine receptor A1 (Homo sapiens, UniProt P30542); assay: Displacement of [3H]DPCPX from human recombinant A1 receptor expressed in CHO cells; format: cell-based
[37] = target: 5-hydroxytryptamine receptor 6 (Homo sapiens, UniProt P50406); assay: Displacement of [3H]LSD from human recombinant 5HT6 receptor expressed in CHO cells; format: cell-based

C/C(=N\OC(=O)Nc1ccccc1)c1cccc(-c2cccc(C(=O)NC(=O)Nc3ccccc3)c2)c1
> 25 µM: IC50 [1]

C/C(=N\OC(=O)Nc1cccc2ccccc12)c1ccc(C2CCCCC2)cc1
> 1 µM: IC50 [1]

C/C(=N\OC(=O)Nc1ccccc1)c1ccc(-c2ccccc2)cc1
0.76 µM: IC50 [1]

C/C(=N\OC(=O)N1CCCCC1)c1cccc(-c2ccccc2)c1
0.22 µM: IC50 [1]

C/C(=N\OC(=O)Nc1ccccc1)c1cccc(-c2cccs2)c1
10 µM: IC50 (Cannabinoid receptor 2)
0.008 µM: IC50 [1]
active: inhibition [10]
1 µM: IC50 [14] | IC50 [18] | IC50 [19] | IC50 (Adenosine receptor A3) | IC50 [33] | IC50 [35]
> 10 µM: IC50 (Cannabinoid receptor 1) | IC50 (Nociceptin receptor) | IC50 [3] | IC50 [4] | IC50 (Neuromedin-K receptor) | IC50 [5] | IC50 (B2 bradykinin receptor) | IC50 [6] | IC50 (Substance-K receptor) | IC50 [7] | IC50 [8] | IC50 [9] | IC50 (Mu-type opioid receptor) | IC50 (Histamine H1 receptor) | IC50 (D(2) dopamine receptor) | IC50 [11] | IC50 [12] | IC50 (Melanocortin receptor 4) | IC50 [13] | IC50 [15] | IC50 [16] | IC50 [17] | IC50 (Vasopressin V1a receptor) | IC50 [20] | IC50 [21] | IC50 [22] | IC50 [23] | IC50 [24] | IC50 [25] | IC50 [26] | IC50 [27] | IC50 (Thromboxane A2 receptor) | IC50 [28] | IC50 [29] | IC50 [30] | IC50 (Adenosine receptor A2a) | IC50 [31] | IC50 (D(1A) dopamine receptor) | IC50 [32] | IC50 (Histamine H2 receptor) | IC50 (Galanin receptor type 2) | IC50 (Endothelin-1 receptor) | IC50 [34] | IC50 [36] | IC50 (Adenosine receptor A1) | IC50 [37]
0.1 µM: IC50 [2]

C/C(=N\OC(=O)N(C)C)c1ccc(-c2ccccc2)cc1
> 50 µM: IC50 [1]

C/C(=N\OC(=O)Nc1ccc(F)cc1)c1cccc(-c2ccccc2)c1
0.017 µM: IC50 [1]

C/C(=N\OC(=O)Nc1ccccc1)c1cccc(-c2cccc(C(N)=O)c2)c1
0.084 µM: IC50 [1]

C/C(=N\OC(=O)Nc1cccc2ccccc12)c1cccc(-c2ccccc2)c1
0.01 µM: IC50 [1]

C/C(=N\OC(=O)Nc1ccccc1)c1ccc(-c2cccs2)cc1
0.2 µM: IC50 [1]

— ChEMBL document CHEMBL1208724, “A new group of oxime carbamates as reversible inhibitors of fatty acid amide hydrolase” (Bioorg Med Chem Lett, 2010)
